Assay results from publication PMC3539145 (Scientific Reports, 2013).

How the values were obtained:
SW403 cells [1] = test: Ceramide levels in SW403 cells; format: cell-based, human; details: 3 μM, 3 h
How it was run: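 SW403 human colon adenocarcinoma cells are grown in DMEM with 10% FBS at 37°C and 5% CO2. They are treated with test compound at 3 µM, or with vehicle (0.1% DMSO in DMEM), for 3 h. Ceramide species, including d18:1/14:0, 16:0 and 18:0, are identified and quantified by LC/MS. Values are compared with vehicle by one-way ANOVA with Tukey's test.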

AC [2] = molecular target: T1, AC (Mus musculus, UniProt Q9WV54); test: AC activity measured ex vivo in mouse tissues after i.p. injection; design: species or system mice; details: for AC activity in mouse lungs and brain cortex: 10 or 30 mg-kg^−1 i.p., ex vivo 2 h after injection
T1 sequence (Q9WV54 19-394): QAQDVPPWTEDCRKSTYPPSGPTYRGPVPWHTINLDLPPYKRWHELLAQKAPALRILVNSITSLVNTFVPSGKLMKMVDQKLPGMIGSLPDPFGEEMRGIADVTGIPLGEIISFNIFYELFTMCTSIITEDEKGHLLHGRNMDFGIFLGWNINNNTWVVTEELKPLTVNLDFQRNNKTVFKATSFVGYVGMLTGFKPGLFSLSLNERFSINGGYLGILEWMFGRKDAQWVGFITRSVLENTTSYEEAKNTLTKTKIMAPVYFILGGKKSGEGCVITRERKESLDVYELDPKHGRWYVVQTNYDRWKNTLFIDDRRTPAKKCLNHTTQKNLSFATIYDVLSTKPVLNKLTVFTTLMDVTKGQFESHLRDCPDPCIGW
How it was run: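 Male Swiss Webster mice (20–35 g) received test compound at 10 or 30 mg-kg−1 i.p. (1 ml-kg−1) in 15% polyethylene glycol/15% Tween-80/70% saline. Mice were killed by cervical dislocation 2 h after dosing. Lungs and brain cortex were frozen in liquid nitrogen and stored at −80°C. AC activity was measured ex vivo. Data are mean ± s.e.m., n = 6.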

[3] = molecular target: human thymidylate synthase (h-TS) (Homo sapiens, UniProt P04818); test: Human thymidylate synthase activity; format: biochemical
SW403 cells [4] = test: SW403 cell viability; format: cell-based, human; details: for interaction with taxol on SW403 cell viability / interaction with 5-FU on SW403 cell viability: isobolographic analyses; for interaction with 5-FU on SW403 cell viability: 5-FU 0.3 µM; for change in SW403 cell viability: single treatment, 3 μM, 3 h
How it was run: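 SW403 cells (2×10^5) are seeded the day before and treated in serum-free DMEM with test compound (0.1–100 µM) plus a partner drug (for 5-FU, 0.3 µM). Additions are repeated every 24 h over 72 h. Viability is read by Trypan blue exclusion on a hemocytometer. Interaction is assessed isobolographically, comparing experimental EC50 with the theoretical EC50 from the isobole equation.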

HEK 293 cells = test: Cell viability of native HEK 293 cells; format: cell-based, human
How it was run: (§1)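 Native HEK 293 cells and HEK 293 cells transfected with V5/His-tagged rat AC (pEF6 vector) and selected with G418 (0.3 mg/mL) are exposed to graded test-compound concentrations added in DMSO (final 0.1%). Cells are harvested, spun at 800xg for 10 min and resuspended in PBS. They are mixed 1:1 with 0.4% Trypan blue for 1 min, and viable cells are counted on a hemocytometer. Mean ± s.e.m., n = 4.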

AC [5] = molecular target: T2, AC (Homo sapiens, UniProt Q13510); test: AC activity in lysates of treated intact SW403 cells; format: cell-based
T2 sequence (Q13510 22-395): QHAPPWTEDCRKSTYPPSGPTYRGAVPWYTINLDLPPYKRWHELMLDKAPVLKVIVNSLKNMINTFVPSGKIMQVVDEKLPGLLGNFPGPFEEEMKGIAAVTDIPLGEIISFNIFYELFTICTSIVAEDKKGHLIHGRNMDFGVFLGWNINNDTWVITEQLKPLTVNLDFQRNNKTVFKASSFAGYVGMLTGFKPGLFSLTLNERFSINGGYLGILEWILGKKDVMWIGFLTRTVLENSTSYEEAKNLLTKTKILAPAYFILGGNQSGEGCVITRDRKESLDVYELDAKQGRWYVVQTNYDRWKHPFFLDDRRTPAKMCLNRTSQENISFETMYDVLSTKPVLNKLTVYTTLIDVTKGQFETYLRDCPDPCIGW
How it was run: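 Intact cells were exposed to test compound at 0.3–10 µM, with AC activity read 3 h later in cell lysates. A time course used 3 µM over various intervals. Vehicle was 0.1% DMSO in DMEM. SW403 cells were grown in DMEM with 10% FBS at 37°C, 5% CO2. Data are mean ± s.e.m., n = 3–6, each assay in duplicate.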

[6] = test system: AC-overexpressing HEK 293 cells; test: Cell viability of AC-overexpressing HEK 293 cells; format: cell-based, human
How it was run: as §1

[7] = test system: mouse tissues (lungs and cerebral cortex); test: Ceramide levels in mouse tissues after i.p. injection; format: in vivo; details: mice, 10 or 30 mg-kg^−1 i.p., lungs and brain cortex, 2 h
How it was run: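 Male Swiss Webster mice (20–35 g) receive test compound i.p. (10 or 30 mg-kg−1; 1 ml-kg−1) in 15% PEG, 15% Tween-80 and 70% saline, or vehicle alone. They are killed by cervical dislocation 2 h later. Lungs and cerebral cortex are snap-frozen in liquid nitrogen, stored at −80°C, and ceramide is measured by LC/MS. Mean ± s.e.m., n = 6.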

AC [8] = molecular target: T2, AC; test: AC activity in lysates of treated intact LNCaP cells; format: cell-based; details: 0.3–10 µM for 3 h; 3 µM for various time intervals
AC [9] = details: read-out: AC IC50; in vitro, in keratinocytes; cited from earlier work
[10] = Homo sapiens, HEK293, 24 h, read-out: EC50 (cell death / cell viability)

human thymidylate synthase (h-TS), sequence (P04818 whole entry): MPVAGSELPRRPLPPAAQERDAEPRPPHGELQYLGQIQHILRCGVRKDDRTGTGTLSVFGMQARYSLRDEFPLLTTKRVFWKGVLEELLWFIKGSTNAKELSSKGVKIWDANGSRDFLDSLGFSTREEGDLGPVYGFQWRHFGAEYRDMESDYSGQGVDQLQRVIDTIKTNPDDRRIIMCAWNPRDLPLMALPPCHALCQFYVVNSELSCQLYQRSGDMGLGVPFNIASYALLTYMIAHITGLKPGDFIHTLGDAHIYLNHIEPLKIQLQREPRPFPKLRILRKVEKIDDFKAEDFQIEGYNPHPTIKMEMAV

With `CCCCCCNC(=O)n1ccc(=O)[nH]c1=O` [ARN080, N-hexyl-2,4-dioxo-pyrimidine-1-carboxamide] the “ceramide levels in SW403 cells” value (SW403 cells [1]) was “increased ceramide levels”, the “AC activity in mouse lungs and brain cortex” value (AC [2]; mice) was “substantially reduced” and the ED50 (AC [2]; mouse, ip, 2 h, read-out: median inhibitory dose, ID50 (AC activity in vivo)) was ~10 mg/kg. The IC50 [3] was 196 ± 27 µM, the “interaction with taxol on SW403 cell viability” value (SW403 cells [4]) was “Super-additive effects” and the “interaction with 5-FU on SW403 cell viability” value (SW403 cells [4]) was “acted synergistically”. For the same compound, the “change in SW403 cell viability” value (SW403 cells [4]) was “did not result in any statistically detectable change”.

With `CCCCCCNC(=O)n1cc(C)c(=O)[nH]c1=O` [ARN081, N-hexyl-5-methyl-2,4-dioxo-pyrimidine-1-carboxamide] the IC50 [3] was 762 ± 123 µM.

Compound `CCCCCCNC(=O)n1cc(Cl)c(=O)[nH]c1=O` [ARN082, 5-chloro-N-hexyl-2,4-dioxo-pyrimidine-1-carboxamide] has an IC50 [3] of 496 ± 82 µM.

For `CCCCCCNC(=O)n1cc(C(F)(F)F)c(=O)[nH]c1=O` [ARN398, 5-trifluoromethyl-N-hexyl-2,4-dioxo-pyrimidine-1-carboxamide], the “ceramide levels in SW403 cells” value (SW403 cells [1]) was “increased ceramide levels”, the IC50 [3] was 1340 ± 268 µM and the “interaction with taxol on SW403 cell viability” value (SW403 cells [4]) was “Super-additive effects”. For the same compound, the “interaction with 5-FU on SW403 cell viability” value (SW403 cells [4]) was “acted synergistically” and the “change in SW403 cell viability” value (SW403 cells [4]) was “did not result in any statistically detectable change”.

With `CCCCCCNC(=O)n1cc(F)c(=O)[nH]c1=O` [Carmofur, 1-hexylcarbamoyl-5-fluorouracil] the EC50 (HEK 293 cells; [10]) was 1.4 µM, the “AC activity in SW403 cells” value (AC [5]; 0.3–10 µM for 3 h, 3 µM for various time intervals) was “concentration- and time-dependent reduction” and the “EC50 in AC-overexpressing cells relative to native cells” value ([6]; HEK 293-AC vs native HEK 293, 24 h) was 50 fold. For the same compound, the EC50 [6, 10] was 66 µM, the tissue ceramide content [7] was “increases in tissue ceramide content” and the “AC activity in mouse lungs and brain cortex” value (AC [2]; mice) was “dose-dependent inhibition”. For the same compound, the “AC activity in LNCaP cells” value (AC [8]) was “inhibits AC” and the IC50 [3] was 1210 ± 190 µM.

In the case of `O=c1[nH]cc(F)c(=O)[nH]1` [Compound 5-FU, 5-fluorouracil, reference compound], the “ceramide levels in SW403 cells” value (SW403 cells [1]) is reported as “did not cause any detectable changes”, the “AC activity in SW403 cells” value (AC [5]; 3 μM, 3 h) is reported as “did not cause any detectable changes” and the “AC activity in mouse tissue” value (AC [2]; mice, 30 mg-kg^−1 i.p., 2 h, lungs (Figure 3A)) is reported as “no statistically detectable effect”.

In the case of `CCCCCCCCCCCCCC(=O)N[C@H](CO)[C@H](O)c1ccc([N+](=O)[O-])cc1` [Compound B13, (1R, 2R)-2-(N-tetradecanoylamino)-1-(4-nitrophenyl)-1,3-propanediol], the IC50 (AC [9]) is given as ~10 µM.

With `CCCC[C@@H](C)[C@@H](OC(=O)C[C@@H](CC(=O)O)C(=O)O)[C@H](C[C@@H](C)C[C@H](O)CCCC[C@@H](O)C[C@H](O)[C@H](C)N)OC(=O)C[C@@H](CC(=O)O)C(=O)O` [FB1, fumonisin B1] the “effect of FB1 on carmofur induced cell death” value (HEK 293 cells; HEK 293 cells, combination of carmofur plus FB1, Trypan blue) was “does not decrease carmofur induced cell death”.
